Results taken from publication PMC4415995 (Advances in Therapy, 2015).
Marks after values point to notes of the source that are not given here.

Tested on: Japanese patients with T2DM
Assay: Plasma glucose concentrations, 7-day once-daily dosing
Type: in vivo, human
Procedure, shortened: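 Plasma glucose was measured by a glucose dehydrogenase enzymatic UV method. Sampling was pre-breakfast/pre-dose and 0.5–24 h after breakfast on Day −1, after dosing on Days 1 and 7, and pre-breakfast on Days 11 and 14. Standardized ~600 kcal meals were given, with lunch and dinner at 4 and 12 h. AUC, Cmax and tmax were non-compartmental. MPG was the mean of the 0, 2, 4, 6, 12, 14 and 16 h values. LS mean difference vs placebo with 95% CI.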

Structure (SMILES): CCOc1ccc(Cc2cc([C@@H]3S[C@H](CO)[C@@H](O)[C@H](O)[C@H]3O)c(OC)cc2C)cc1 [Luseogliflozin, (1S)-1,5-anhydro-1-[5-(4-ethoxybenzyl)-2-methoxy-4-methylphenyl]-1-thio-D-glucitol]
- FPG (24 h after dose) (0.5 mg OD, Day 1): 156 ± 23 mg/dL
- FPG (24 h after dose) LS mean difference vs placebo (95% CI) (0.5 mg OD, Day 1): −7.15 (−16.0, 1.71) mg/dL
- MPG0–16h (0.5 mg OD, Day 1): 224 ± 38.8 mg/dL
- MPG0–16h LS mean difference vs placebo (95% CI) (0.5 mg OD, Day 1): −6.39 (−16.6, 3.79) mg/dL
- Plasma glucose AUC0–4h (after breakfast) (0.5 mg OD, Day 1): 946 ± 175 mg·h/dL
- Plasma glucose AUC0–4h (after breakfast) LS mean difference vs placebo (95% CI) (0.5 mg OD, Day 1): 29.4 (−25.0, 83.8) mg h/dL
- Plasma glucose AUC4–8h (after lunch) (0.5 mg OD, Day 1): 915 ± 207 mg·h/dL
- Plasma glucose AUC4–8h (after lunch) LS mean difference vs placebo (95% CI) (0.5 mg OD, Day 1): −111 (−191, −31.1)* mg h/dL
- Plasma glucose AUC12–16h (after dinner) (0.5 mg OD, Day 1): 989 ± 114 mg·h/dL
- Plasma glucose AUC12–16h (after dinner) LS mean difference vs placebo (95% CI) (0.5 mg OD, Day 1): −16.3 (−69.6, 37.0) mg h/dL
- Plasma glucose C max0–4h (after breakfast) (0.5 mg OD, Day 1): 278 ± 53.0 mg/dL
- Plasma glucose C max4–8h (after lunch) (0.5 mg OD, Day 1): 259 ± 52.3 mg/dL
- Plasma glucose C max4–8h (after lunch) LS mean difference vs placebo (95% CI) (0.5 mg OD, Day 1): −43.5 (−68.5, −18.5)* mg/dL
- Plasma glucose C max12–16h (after dinner) (0.5 mg OD, Day 1): 286 ± 32.5 mg/dL
- Plasma glucose C max12–16h (after dinner) LS mean difference vs placebo (95% CI) (0.5 mg OD, Day 1): −16.0 (−35.0, 3.05) mg/dL
- FPG (24 h after dose) (0.5 mg OD, Day 7): 145 ± 18 mg/dL
- FPG (24 h after dose) LS mean difference vs placebo (95% CI) (0.5 mg OD, Day 7): −18.4 (−31.1, −5.75)* mg/dL
- MPG0–16h (0.5 mg OD, Day 7): 204 ± 35.3 mg/dL
- MPG0–16h LS mean difference vs placebo (95% CI) (0.5 mg OD, Day 7): −25.0 (−42.2, −7.90)* mg/dL
- Plasma glucose AUC0–4h (after breakfast) (0.5 mg OD, Day 7): 810 ± 156 mg·h/dL
- Plasma glucose AUC0–4h (after breakfast) LS mean difference vs placebo (95% CI) (0.5 mg OD, Day 7): −108 (−186, −29.3)* mg h/dL
- Plasma glucose AUC4–8h (after lunch) (0.5 mg OD, Day 7): 887 ± 209 mg·h/dL
- Plasma glucose AUC4–8h (after lunch) LS mean difference vs placebo (95% CI) (0.5 mg OD, Day 7): −165 (−267, −64.2)* mg h/dL
- Plasma glucose AUC12–16h (after dinner) (0.5 mg OD, Day 7): 924 ± 108 mg·h/dL
- Plasma glucose AUC12–16h (after dinner) LS mean difference vs placebo (95% CI) (0.5 mg OD, Day 7): −44.7 (−122, 32.2) mg h/dL
- Plasma glucose C max0–4h (after breakfast) (0.5 mg OD, Day 7): 243 ± 42.1 mg/dL
- Plasma glucose C max4–8h (after lunch) (0.5 mg OD, Day 7): 256 ± 61.7 mg/dL
- Plasma glucose C max4–8h (after lunch) LS mean difference vs placebo (95% CI) (0.5 mg OD, Day 7): −46.2 (−76.1, −16.3)* mg/dL
- Plasma glucose C max12–16h (after dinner) (0.5 mg OD, Day 7): 274 ± 34.6 mg/dL
- Plasma glucose C max12–16h (after dinner) LS mean difference vs placebo (95% CI) (0.5 mg OD, Day 7): −9.79 (−35.5, 15.9) mg/dL
- FPG (24 h after dose) (1 mg OD, Day 1): 146 ± 25 mg/dL
- FPG (24 h after dose) LS mean difference vs placebo (95% CI) (1 mg OD, Day 1): −7.90 (−16.6, 0.795) mg/dL
- MPG0–16h (1 mg OD, Day 1): 188 ± 30.0 mg/dL
- MPG0–16h LS mean difference vs placebo (95% CI) (1 mg OD, Day 1): −18.4 (−28.3, −8.55)* mg/dL
- Plasma glucose AUC0–4h (after breakfast) (1 mg OD, Day 1): 812 ± 158 mg·h/dL
- Plasma glucose AUC0–4h (after breakfast) LS mean difference vs placebo (95% CI) (1 mg OD, Day 1): −48.9 (−102, 4.37) mg h/dL
- Plasma glucose AUC4–8h (after lunch) (1 mg OD, Day 1): 766 ± 131 mg·h/dL
- Plasma glucose AUC4–8h (after lunch) LS mean difference vs placebo (95% CI) (1 mg OD, Day 1): −89.1 (−166, −11.9)* mg h/dL
- Plasma glucose AUC12–16h (after dinner) (1 mg OD, Day 1): 851 ± 117 mg·h/dL
- Plasma glucose AUC12–16h (after dinner) LS mean difference vs placebo (95% CI) (1 mg OD, Day 1): −91.4 (−142, −40.8)* mg h/dL
- Plasma glucose C max0–4h (after breakfast) (1 mg OD, Day 1): 255 ± 44.1 mg/dL
- Plasma glucose C max4–8h (after lunch) (1 mg OD, Day 1): 223 ± 33.7 mg/dL
- Plasma glucose C max4–8h (after lunch) LS mean difference vs placebo (95% CI) (1 mg OD, Day 1): −30.5 (−54.1, −7.02)* mg/dL
- Plasma glucose C max12–16h (after dinner) (1 mg OD, Day 1): 255 ± 37.3 mg/dL
- Plasma glucose C max12–16h (after dinner) LS mean difference vs placebo (95% CI) (1 mg OD, Day 1): −31.3 (−49.4, −13.3)* mg/dL
- FPG (24 h after dose) (1 mg OD, Day 7): 139 ± 14 mg/dL
- FPG (24 h after dose) LS mean difference vs placebo (95% CI) (1 mg OD, Day 7): −18.1 (−30.5, −5.62)* mg/dL
- MPG0–16h (1 mg OD, Day 7): 184 ± 24.0 mg/dL
- MPG0–16h LS mean difference vs placebo (95% CI) (1 mg OD, Day 7): −27.5 (−44.1, −10.8)* mg/dL
- Plasma glucose AUC0–4h (after breakfast) (1 mg OD, Day 7): 780 ± 116 mg·h/dL
- Plasma glucose AUC0–4h (after breakfast) LS mean difference vs placebo (95% CI) (1 mg OD, Day 7): −96.7 (−173, −20.0)* mg h/dL
- Plasma glucose AUC4–8h (after lunch) (1 mg OD, Day 7): 787 ± 126 mg·h/dL
- Plasma glucose AUC4–8h (after lunch) LS mean difference vs placebo (95% CI) (1 mg OD, Day 7): −138 (−236, −40.8)* mg h/dL
- Plasma glucose AUC12–16h (after dinner) (1 mg OD, Day 7): 824 ± 125 mg·h/dL
- Plasma glucose AUC12–16h (after dinner) LS mean difference vs placebo (95% CI) (1 mg OD, Day 7): −96.2 (−169, −23.2)* mg h/dL
- Plasma glucose C max0–4h (after breakfast) (1 mg OD, Day 7): 240 ± 31.3 mg/dL
- Plasma glucose C max4–8h (after lunch) (1 mg OD, Day 7): 229 ± 33.7 mg/dL
- Plasma glucose C max4–8h (after lunch) LS mean difference vs placebo (95% CI) (1 mg OD, Day 7): −34.7 (−62.8, −6.53)* mg/dL
- Plasma glucose C max12–16h (after dinner) (1 mg OD, Day 7): 242 ± 41.3 mg/dL
- Plasma glucose C max12–16h (after dinner) LS mean difference vs placebo (95% CI) (1 mg OD, Day 7): −29.4 (−53.8, −5.06)* mg/dL
